Assay results published in ChEMBL document CHEMBL3779809, “Bioactive Enmein-Type ent-Kaurane Diterpenoids from Isodon phyllostachys” (J Nat Prod, 2016).

Legend:
RAW264.7 = assay: Inhibition of LPS-induced NO production in mouse RAW264.7 cells at 25 uM preincubated with compound followed by LPS challenge measured after 18 hrs by Griess method; assay type: functional, cell-based
Summary of the method: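 RAW264.7 macrophages seeded at 2 × 10^5 cells/well and treated with serial compound dilutions (maximum 25 μM), then stimulated with LPS 1 μg/mL for 18 h. Supernatant nitrite measured with Griess reagents, absorbance 550 nm. MG-132 positive control. Viability checked in parallel by MTT to exclude cytotoxic interference.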

[1] = Cytotoxicity against human HL60 cells assessed growth inhibition at 40 uM after 48 hrs by MTS assay relative to control; assay type: functional; conditions: HL-60, 48 h, read-out: GI
Summary of the method: (§1)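 Cultured in RPMI-1640 or DMEM with 10% FBS at 37 °C under 5% CO2. Cells seeded, given 12 h at 37 °C, then treated with compound at 40 μM for 48 h. Growth inhibition measured by MTS assay (formazan colorimetry).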

[2] = Cytotoxicity against human SMMC7721 cells assessed as cell viability after 48 hrs by MTS assay; assay type: functional, cell-based; conditions: SMMC-7721, 48 h
Summary of the method: (§2)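 Cells grown in RPMI-1640 or DMEM with 10% FBS at 37 °C, 5% CO2. Seeded, incubated 12 h, then exposed to a range of concentrations in triplicate for 48 h. Viability read by MTS reduction to formazan. IC50 calculated by Reed and Muench method; cis-platin positive control.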

[3] = Cytotoxicity against human SMMC7721 cells assessed growth inhibition at 40 uM after 48 hrs by MTS assay relative to control; assay type: functional; conditions: SMMC-7721, 48 h, read-out: GI; summary of the method: as §1
A549 [4] = assay: Cytotoxicity against human A549 cells assessed as cell viability after 48 hrs by MTS assay; assay type: functional, cell-based; conditions: A549, 48 h; summary of the method: as §2
[5] = Cytotoxicity against human HL60 cells assessed as cell viability after 48 hrs by MTS assay; assay type: functional, cell-based; conditions: HL-60, 48 h; summary of the method: as §2
MCF7 = assay: Cytotoxicity against human MCF7 cells assessed as cell viability after 48 hrs by MTS assay; assay type: functional, cell-based; conditions: MCF7, 48 h; summary of the method: as §2
A549 [6] = assay: Cytotoxicity against human A549 cells assessed growth inhibition at 40 uM after 48 hrs by MTS assay relative to control; assay type: functional; conditions: A549, 48 h, read-out: GI; summary of the method: as §1
SW480 = assay: Cytotoxicity against human SW480 cells assessed as cell viability after 48 hrs by MTS assay; assay type: functional, cell-based; conditions: SW480, 48 h; summary of the method: as §2

| Compound | IC50 (RAW264.7) [µM] | inhibition of growth at 40 µM [1] [%] | IC50 [2] [µM] | inhibition of growth at 40 µM [3] [%] | IC50 (A549 [4]) [µM] | IC50 [5] [µM] | IC50 (MCF7) [µM] | inhibition of growth at 40 µM (A549 [6]) [%] | IC50 (SW480) [µM] |
| --- | --- | --- | --- | --- | --- | --- | --- | --- | --- |
| C=C1C(=O)[C@]23C[C@@H]1CC[C@H]2C12CO[C@@H](O)[C@@H]1C(C)(C)[C@@H](O)C[C@@H]2OC3=O (stereo partly specified) | 3.53 | > 50 | 9.8 | > 50 | 13.3 | 9.2 | 15.7 | > 50 | 5.5 |
| C=C1C(=O)[C@]23C[C@@H]1C[C@@H](O)[C@H]2[C@@]12CO[C@@H](O)[C@@H]1C(C)(C)CC[C@@H]2OC3=O | 3.56 | > 50 | 11.4 | > 50 | 14.3 | 10.3 | 14 | > 50 | 10.9 |
| C=C1C(=O)[C@]23C[C@@H]1CC[C@H]2C12C(O)O[C@@H](O)[C@@H]1C(C)(C)CC[C@@H]2OC3=O (stereo partly specified) | 7.42 | > 50 | 31.8 | > 50 | 39 | 16.8 | > 40 | > 50 | 14.8 |
| C=C1C(=O)[C@@]23C[C@@H]1C[C@H]1O[C@@H]4OC[C@]5([C@H](CCC(C)(C)[C@@H]45)OC2=O)[C@H]13 | 4.93 | > 50 | 15.8 | > 50 | 14 | 15.4 | 14 | > 50 | 15.2 |

More lines, main results first:

| IC50 (RAW264.7) [µM] | Compound | inhibition of growth at 40 µM [1] [%] | IC50 [2] [µM] | inhibition of growth at 40 µM [3] [%] | IC50 (A549 [4]) [µM] | IC50 [5] [µM] | IC50 (MCF7) [µM] | inhibition of growth at 40 µM (A549 [6]) [%] | IC50 (SW480) [µM] |
| --- | --- | --- | --- | --- | --- | --- | --- | --- | --- |
| 3.51 | C=C1C(=O)[C@]23C[C@@H]1C[C@@H](O)[C@H]2C12CO[C@@H]4OC[C@](C)(CC[C@@H]1OC3=O)[C@@H]42 (stereo partly specified) | > 50 | 12.5 | > 50 | 10.2 | 14.3 | 13.7 | > 50 | > 40 |
| 1.36 | C=C1C(=O)[C@]23C[C@@H]1CC[C@H]2C12[C@@H](OC)O[C@@H](O)[C@@H]1C(C)(C)CC[C@@H]2OC3=O (stereo partly specified) | > 50 | 4.7 | > 50 | 1.2 | 3.5 | 3.9 | > 50 | 3.9 |
| 1.47 | C=C1C(=O)[C@]23C[C@@H]1CC[C@H]2C12C(O)O[C@@H](OC)[C@@H]1C(C)(C)CC[C@@H]2OC3=O (stereo partly specified) | > 50 | 4.2 | > 50 | 3.9 | 3 | 2.4 | > 50 | 3.2 |
| 0.74 | C=C1C(=O)[C@]23C[C@@H]1CC[C@H]2[C@@]12CO[C@@H](O)[C@@H]1C(C)(C)CC[C@@H]2OC3=O | > 50 | 3.3 | > 50 | 2.1 | 2.1 | 3.4 | > 50 | 1.7 |
| 1.56 | C=C1C(=O)[C@]23C[C@@H]1CC[C@H]2C12[C@H](OC)O[C@@H](O)[C@@H]1C(C)(C)CC[C@@H]2OC3=O (stereo partly specified) | > 50 | 5 | > 50 | 3.4 | 3.2 | 3.2 | > 50 | 4.6 |
